Results published in ChEMBL document CHEMBL4190282, “The Conjugated Double Bond of Coniferyl Aldehyde Is Essential for Heat Shock Factor 1 Mediated Cytotoprotection” (J Nat Prod, 2017).
The source made the active and inactive calls.

Tests used:
NCI-H460 = test: Upregulation of HSF1 protein level in human NCI-H460 cells at 10 to 30 uM after 12 hrs by Western blot analysis; format: functional, cell-based
Summary of the method: (§1)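 NCI-H460 cells treated 12 h at 10 or 30 μM; HSF1, HSP27 and HSP70 detected by Western blot.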

[1] = target: T1, Heat shock factor protein 1 (Homo sapiens) (UniProt Q00613); test: Activation of HSF1 in human NCI-H460 cells assessed as upregulation of HSP70 protein levels at 10 to 30 uM after 12 hrs by Western blot analysis; format: cell-based; summary of the method: as §1
T1 sequence (whole entry): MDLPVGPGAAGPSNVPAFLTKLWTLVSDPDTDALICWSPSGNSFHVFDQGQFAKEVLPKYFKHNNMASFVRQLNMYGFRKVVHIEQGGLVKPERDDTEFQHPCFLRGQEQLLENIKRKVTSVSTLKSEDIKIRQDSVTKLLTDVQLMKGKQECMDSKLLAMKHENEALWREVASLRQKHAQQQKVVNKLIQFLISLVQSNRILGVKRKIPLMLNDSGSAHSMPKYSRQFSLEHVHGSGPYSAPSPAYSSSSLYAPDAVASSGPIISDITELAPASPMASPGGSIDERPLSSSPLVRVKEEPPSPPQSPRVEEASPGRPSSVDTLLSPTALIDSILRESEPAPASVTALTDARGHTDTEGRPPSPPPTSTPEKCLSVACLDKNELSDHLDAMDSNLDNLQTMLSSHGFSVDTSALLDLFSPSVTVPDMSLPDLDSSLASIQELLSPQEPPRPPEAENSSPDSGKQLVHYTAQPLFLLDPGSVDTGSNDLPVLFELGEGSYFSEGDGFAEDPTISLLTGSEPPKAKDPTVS

[2] = target: T1, Heat shock factor protein 1 (Homo sapiens); test: Activation of HSF1 in human NCI-H460 cells assessed as upregulation of HSP25 protein levels at 10 to 30 uM after 12 hrs by Western blot analysis; format: cell-based; summary of the method: as §1
[3] = target: T1, Heat shock factor protein 1 (Homo sapiens); test: Activation of HSF1 in human NCI-H460 cells expressing pGL4-hsp70 construct assessed as upregulation of hsp70 promoter activity at 10 to 30 uM after 12 hrs by luciferase reporter gene assay; format: cell-based
Summary of the method: (§2)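 NCI-H460 cells stably carrying hsp25 or hsp70 promoter–luciferase reporters, seeded, treated after 24 h at 10 or 30 μM and harvested 12 h later. Lysate luciferase normalized to β-galactosidase; mean of three independent experiments, fold-change vs negative control.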

[4] = target: T1, Heat shock factor protein 1 (Homo sapiens); test: Activation of HSF1 in human NCI-H460 cells expressing pGL4-hsp25 construct assessed as upregulation of hsp25 promoter activity at 10 to 30 uM after 12 hrs by luciferase reporter gene assay; format: cell-based; summary of the method: as §2
[5] = target: T1, Heat shock factor protein 1 (Homo sapiens); test: Activation of HSF1 in human NCI-H460 cells assessed as upregulation of HSP25 protein levels at 1 uM after 12 hrs by Western blot analysis; format: cell-based
Summary of the method: (§3)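 Cells were grown to 30% confluence and treated for 12 h. Equal protein amounts were lysed and cleared at 13 000 rpm for 30 min at 4 °C, then boiled in sample buffer for 5 min. Proteins were resolved by 8% or 12% SDS-PAGE and transferred to nitrocellulose. Membranes were blocked in 5% milk/PBST, given primary antibody for 18 h at 4 °C and an HRP secondary, and developed by ECL.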

[6] = target: T1, Heat shock factor protein 1 (Homo sapiens); test: Activation of HSF1 in human NCI-H460 cells assessed as upregulation of HSP70 protein levels at 1 uM after 12 hrs by Western blot analysis; format: cell-based; summary of the method: as §3
L132 = test: Cytotoxicity against human L-132 cells assessed as reduction in cell viability up to 20 uM after 24 hrs by MTT assay; format: cell-based; conditions: l132, 24 h
Summary of the method: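 L132 cells treated 24 h at indicated doses up to 20 μM. MTT (5 mg/mL in PBS) 4 h at 37 °C, formazan dissolved in DMSO, absorbance at 540 nm converted to cell number via calibration curve. Celastrol positive control.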

Measured: Activity

COc1cc(CCC=O)ccc1O
inactive: NCI-H460 | [1] | [2] | [3] | [4]

COc1cc(CCCO)ccc1O
inactive: NCI-H460 | [1] | [2] | [3] | [4]

CC1=C(O)C(=O)C=C2C1=CC=C1[C@@]2(C)CC[C@@]2(C)[C@@H]3C[C@](C)(C(=O)O)CC[C@]3(C)CC[C@]12C [CELASTROL]
Toxic: L132
active: [5] | [6]
